# Assay results: PubChem BioAssay AID624268 (The Scripps Research Institute Molecular Screening Center, 2012)
# The whole screen tested about 360,000 compounds, of which about 1,500 (0.42%) were called active. The list comes from a sample in which actives are over-represented; it also holds similar structures and randomly drawn compounds. Unmarked numbers belong to inactive results.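 How the source made its calls: active means inhibition above a per-plate cutoff of the control wells' mean inhibition plus 3 SD (cut at about 5.5% in these data); inactive means the rest.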
# System: methionyl-tRNA synthetase (Trypanosoma brucei brucei)
# Assay: T. brucei MetRS inhibitors, primary screen, biochemical, luminescence (AID 624268);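 further: 0% = DMSO wells median and 100% = median of wells with control inhibitor compound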
# Settings: purified T. brucei MetRS, ATP depletion, Kinase-Glo luminescence; at 11.9 µM; active compounds read high
# How it was run: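 Dosing: 11.9 µM compound single dose, 0.9% DMSO; Assay system: purified T. brucei MetRS enzyme; Measured by: Kinase-Glo luciferase luminescence reporting remaining unconsumed ATP; Schedule: 15 min plus 2 h at 25 °C.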
row,SMILES,inhibition
1,O=c1c(-c2ccc(Cl)cc2)[n+]([O-])c2ccccc2n1OCc1nc2ccccc2[nH]1,-0.49%
2,COc1ccc(NC(=O)N2CCCC2C(=O)NCc2ccccc2Cl)cc1 (stereo not given),-0.13%
3,CCCCN(C)Cc1c(C)[nH]c2ccc(Cl)cc2c1=O,47% (active)
4,OC(c1ccc(Cl)c(F)c1)c1ncc(-c2ccccc2Cl)[nH]1 (stereo not given),0.44%
5,CC(C)C1C2=C(CC(C)(C)CC2=O)ON1c1ccccc1 (stereo not given),0.41%
6,CC(=O)C1(C)N(O)C(C)(C)C(c2cccs2)=[N+]1[O-] (stereo not given),-1.27%
7,CSc1nsc(NC(=O)Nc2ccccc2)n1,19.9% (active)
8,Cc1cc(C)cc(OCC(=O)NNC(=O)CCN2C(=O)c3ccccc3C2=O)c1,0.2%
9,O=C(CC(O)(C(F)(F)F)C(F)(F)F)Nc1ccc(Cl)c(Cl)c1,1.83%
10,COC(=O)CCSc1cc([N+](=O)[O-])cc2c1c(C1OCCS1)nn2-c1ccccc1 (stereo not given),-0.2%
11,CCCn1cc(S(=O)(=O)c2ccc(C)cc2)c(=O)c2cc(OCC)ccc21,-0.04%
12,O=C(NNC(=O)c1ccc(Cl)cc1Cl)c1cccs1,-0.62%
13,O=C(Cn1c2[n+](c3ccc(C(F)(F)F)cc31)CCCCC2)Nc1c(F)cccc1F,17.2% (active)
14,COc1cc(/C=N\NC(=O)c2nonc2N)c(OC)cc1Br,-0.27%
15,O=C1c2ccccc2[C@@H]2C[C@@H](O)[C@H](Nc3ccccc3Cl)CCN12,-0.62%
16,CSc1ccc(S(=O)(=O)NCc2ccc(Cl)cc2)cc1,-1.21%
17,Cc1ccc2[nH]cc(CCCN3C(=O)c4ccccc4C3=O)c2c1,-0.1%
18,Cc1cccc(N2CCN(C(c3ccc(N(C)C)cc3)c3nnnn3C(C)(C)C)CC2)c1C (stereo not given),-1.18%
19,Cc1ccc(C)c(N2C(=O)CS/C2=N\NC(=O)c2ccccc2Cl)c1,-0.16%
20,Cc1c(NC(=O)CCC2CCCCC2)cc(C(=O)N2CCOCC2)cc1[N+](=O)[O-],-2.05%

row,SMILES,inhibition
1,COc1ccc(-n2c(SCC(=O)NCc3ccco3)nnc2-c2c[nH]c3ccccc23)cc1,6.44% (active)
2,CCOc1ccc(NC(=O)CSc2nc3c(c(=O)n2-c2ccccc2OC)SCC3)cc1,-0.23%
3,COCCn1c(SC(C)C(=O)NC2CC2)nnc1-c1cccc(C)c1 (stereo not given),-0.37%
4,O=C(Cn1c(NCCO)nc2ccccc21)c1ccc(Cl)cc1Cl,8.55% (active)
5,Cc1ccc(NCc2n[nH]c(=S)n2-c2ccccc2)cc1Cl,-0.41%
6,CCN(CC(=O)NCCc1ccccc1)S(=O)(=O)c1ccccc1,1.61%
7,CC(=O)C(CC(=O)N1CCCC1)C(=O)Nc1ccc(Cl)cc1 (stereo not given),-0.19%
8,COc1cc(C2C(C#N)=C(C)NC3=C2C(=O)CC(C)(C)C3)ccc1O (stereo not given),-1.19%
9,COc1cccc(C(CC(=O)NCCN2CCOCC2)NS(=O)(=O)c2ccc(C)cc2)c1OC (stereo not given),-0.3%
10,O=C(Nc1nsc(-c2ccccc2)n1)c1ccncc1,-1.68%
11,O=C(NCc1cccnc1)Nc1cccc(NC(=O)NCc2cccnc2)c1F,-1.05%
12,CCc1ccc(N(CC(=O)Nc2sc3c(c2C(=O)OC)CCCC3)S(C)(=O)=O)cc1,0.46%
13,COc1ccc(-n2c(SCC(=O)NCc3cccs3)nnc2-c2ccoc2C)cc1,-0.5%
14,c1ccc2cc3c(NCCN4CCOCC4)ccnc3cc2c1,34.1% (active)
15,O=Cc1c(NCCCN2CCCC2=O)c2ccccc2[nH]c1=O,-0.57%
16,C[N+](C)(C)CCOP(=O)([O-])OC[C@H](O)CO,-0.22%
17,Cc1ccnc(NC(=O)Cn2ccc([N+](=O)[O-])n2)c1,1.25%
18,O=C(NCc1cc(C(F)(F)F)cc(C(F)(F)F)c1)C1CC(c2cccc(F)c2)=NO1 (stereo not given),-0.13%
19,O=C(O)c1cccnc1Sc1ncnc2sc3c(c12)CCC3,-0.25%
20,Cc1cc(C)cc(NC(=O)NCc2ccccn2)c1,-0.48%

row,SMILES,inhibition
1,CCOC(=O)C1CCN(S(=O)(=O)c2c(C)noc2C)CC1,-0.02%
2,O=C(CSc1nc(-c2ccccc2)cs1)Nc1cccc([N+](=O)[O-])c1,-0.12%
3,CCOc1ccc(NC(=O)CC(Cc2ccc(Cl)cc2)C(=O)O)cc1 (stereo not given),-0.95%
4,CCOC(=O)c1cccc(NC(=O)CCc2c(C)nc3ncnn3c2C)c1,-0.04%
5,O=S(=O)(c1ccc(Br)cc1)N1CCC(c2nc3ccccc3[nH]2)CC1,7.1% (active)
6,O=C(CC(=O)Nc1ccc(Cl)c(Cl)c1)N/N=C/c1ccc(O)cc1,10.6% (active)
7,COc1ccc(NC(=O)CSc2nnc(Cc3ccccc3)c(=O)n2N)cc1,-0.2%
8,CCOc1ccc(C(C(=O)NC2CCCC2)N(C(=O)c2snc(C(N)=O)c2N)C2CCCC2)cc1 (stereo not given),-0.03%
9,O=[N+]([O-])c1ccc(N2CCN(c3ccc(O)cc3)CC2)c(Cl)c1,7.21% (active)
10,O=C(OCc1nc2ccccc2[nH]1)C1CCCCC1,14.4% (active)
11,OC(c1cc(Cl)cc(Cl)c1)c1ncc(-c2ccccc2C(F)(F)F)[nH]1 (stereo not given),58% (active)
12,C/C(=C\C(=O)c1ccccc1)Nc1cccc(O)c1,0.01%
13,Cc1c(NC(=O)Nc2cccc([N+](=O)[O-])c2)c(=O)n(-c2ccccc2)n1C,-0.43%
14,Cn1nc(-c2ccc(Cl)cc2)c2cc(C(=O)NCc3ccco3)sc21,2.08%
15,CC(=O)Nc1ccc(NC(=O)[C@@H](NC(=O)c2cccc(C)c2)C(C)C)cc1,-0.8%
16,CCN(CC)S(=O)(=O)c1ccc2nc(COC(=O)c3n[nH]c4ccccc34)[nH]c2c1,-0.9%
17,O=S(=O)(NCc1ccc(Cl)cc1Cl)c1cccs1,18.5% (active)
18,CC1(C(=O)NS(=O)(=O)c2ccccc2)CCN1C(=O)C1CCCCC1 (stereo not given),-0.08%
19,NC(=O)CC[C@@H]1NC(=O)[C@@H]2CCCN2C(=O)c2cc([N+](=O)[O-])cc(F)c2NCCC[C@@H](C(N)=O)NC1=O,-0.23%
20,CN1CCN(S(=O)(=O)c2ccc3[nH]cc(C(=O)O)c(=O)c3c2)CC1,1.71%
